Measurements published in ChEMBL document CHEMBL1125181, “Naphthosultam derivatives: a new class of potent and selective 5-HT2 antagonists” (J Med Chem, 1991).

Columns and labels:
Mus musculus [1] = assay: The concentration required to induce head twich in mice when given po (in vivo); assay type: functional
In short: (§1)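 Mice, 6 per dose, dosed sc 60 min or po 90 min before mescaline 50 mg/kg ip. Observed for 2 min starting 15 min after mescaline; head twitches scored as all-or-none.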

Rattus norvegicus [2] = assay: The concentration required to induce head twich for 1 hours in rats when given po (in vivo); assay type: functional
In short: (§2)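 Rats, 6 per dose, dosed sc or po, then given mescaline 20 mg/kg iv 1 h later (6 or 16 h later for duration of action). Head twitches counted for 15 min from injection. Fewer than 3 twitches counted as antagonism.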

Rattus norvegicus [3] = assay: The concentration required to induce head twich for 1 hours in rats when given sc (in vivo); assay type: functional; in short: as §2
D(2) dopamine receptor [4] = target: T1, D(2) dopamine receptor (Rattus norvegicus, UniProt P61169); assay: Binding constant against dopamine receptor D2 […]
T1 sequence (P61169 whole entry): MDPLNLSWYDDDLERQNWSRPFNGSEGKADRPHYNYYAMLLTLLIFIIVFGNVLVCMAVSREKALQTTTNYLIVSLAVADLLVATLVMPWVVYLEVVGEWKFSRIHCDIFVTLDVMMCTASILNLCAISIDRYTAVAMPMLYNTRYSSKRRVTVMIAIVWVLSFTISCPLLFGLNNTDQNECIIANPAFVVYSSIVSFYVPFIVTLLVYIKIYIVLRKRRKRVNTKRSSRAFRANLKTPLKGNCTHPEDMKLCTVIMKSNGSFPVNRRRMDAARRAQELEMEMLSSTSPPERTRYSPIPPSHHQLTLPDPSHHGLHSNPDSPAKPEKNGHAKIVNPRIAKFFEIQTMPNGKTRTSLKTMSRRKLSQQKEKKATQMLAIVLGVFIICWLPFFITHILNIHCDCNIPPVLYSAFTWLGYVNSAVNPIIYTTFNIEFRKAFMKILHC
In short: (§3)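 Rat striatal membranes (0.05 mg/mL protein) in Tris-HCl with BSA 2 mg/mL, NaCl, cinanserin 10⁻⁶ M and compound. [3H]spiperone (final 0.05 nM) added after 5 min, incubation continued 40 min. Nonspecific binding from 10⁻⁶ M sulpiride. Filtration and scintillation counting.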

Rattus norvegicus [5] = assay: The concentration required to induce head twich for 16 hours in rats when given po (in vivo); assay type: functional; in short: as §2
Rattus norvegicus [6] = assay: The concentration required to induce head twich for 6 hours in rats when given po (in vivo); assay type: functional; in short: as §2
Rattus norvegicus [7] = assay: The concentration required to induce head twich for 16 hours in rats when given sc (in vivo); assay type: functional; in short: as §2
[8] = target: T2, 5-hydroxytryptamine receptor 1A (Rattus norvegicus, UniProt P19327); assay: Binding constant against 5-hydroxytryptamine 1A receptor (in vivo); details: in the assay text read “(in vitro)” for “(in vivo)”
T2 sequence (P19327 whole entry): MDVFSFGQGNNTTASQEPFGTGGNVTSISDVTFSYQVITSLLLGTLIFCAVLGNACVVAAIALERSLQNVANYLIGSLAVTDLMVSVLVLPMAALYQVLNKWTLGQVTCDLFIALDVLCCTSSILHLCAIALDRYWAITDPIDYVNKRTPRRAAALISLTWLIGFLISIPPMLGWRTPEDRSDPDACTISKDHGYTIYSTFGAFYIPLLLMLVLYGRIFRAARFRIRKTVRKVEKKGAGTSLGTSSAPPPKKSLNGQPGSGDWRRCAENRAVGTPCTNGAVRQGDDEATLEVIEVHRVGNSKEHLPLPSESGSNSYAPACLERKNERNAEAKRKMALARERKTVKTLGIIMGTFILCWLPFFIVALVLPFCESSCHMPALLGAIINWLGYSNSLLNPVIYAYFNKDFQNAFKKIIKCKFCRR
In short: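 Rat hippocampal membranes (1 mg/mL protein, Tris-HCl) preincubated 5 min at 37 °C with compound, then [3H]-8-OH-DPAT (final 1 nM) added for a further 10 min. Nonspecific binding from 10⁻⁵ M serotonin. Filtration through glass-fibre filters, two ice-cold buffer washes, scintillation counting of bound radioactivity.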

Histamine H1 receptor = Histamine H1 receptor (Cavia porcellus, UniProt P31389); assay: Binding constant against histamine H1 receptor […]
Histamine H1 receptor, sequence (P31389 whole entry): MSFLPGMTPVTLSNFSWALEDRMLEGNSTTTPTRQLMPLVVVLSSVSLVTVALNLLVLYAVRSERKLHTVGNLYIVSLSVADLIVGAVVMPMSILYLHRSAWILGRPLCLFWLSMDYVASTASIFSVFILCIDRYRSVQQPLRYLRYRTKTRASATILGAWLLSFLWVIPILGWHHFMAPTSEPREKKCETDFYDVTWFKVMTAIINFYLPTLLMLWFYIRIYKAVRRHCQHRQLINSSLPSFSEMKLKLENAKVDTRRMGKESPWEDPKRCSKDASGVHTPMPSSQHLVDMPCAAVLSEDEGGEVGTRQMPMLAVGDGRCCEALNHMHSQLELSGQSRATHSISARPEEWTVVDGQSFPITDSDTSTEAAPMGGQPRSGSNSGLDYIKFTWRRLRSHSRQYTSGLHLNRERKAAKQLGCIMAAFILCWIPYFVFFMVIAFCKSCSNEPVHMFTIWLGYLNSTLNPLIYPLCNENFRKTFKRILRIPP
In short: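 Male guinea pig cerebellar membranes (0.35 mg/mL protein) in 50 mM sodium phosphate pH 7.5. Incubated 30 min at 25 °C with compound and [3H]mepyramine (final 0.7 nM). Nonspecific binding from 10⁻⁶ M promethazine. Filtration through glass-fibre filters and liquid scintillation counting.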

Rattus norvegicus [9] = assay: The concentration required to induce head twich for 6 hours in rats when given sc (in vivo); assay type: functional; in short: as §2
D(2) dopamine receptor [10] = target: T1, D(2) dopamine receptor; assay: The concentration required to inhibit [3H]spiperone binding to dopamine receptor D2 in rat brain membranes (in vitro); assay type: cell membranes; in short: as §3
Mus musculus [11] = assay: The concentration required to induce head twich in mice when given sc (in vivo); assay type: functional; in short: as §1
[12] = target: Serotonin 2 (5-HT2) receptor (Rattus norvegicus, UniProt P30994+P08909+P14842); assay: The concentration required to inhibit [3H]ketanserin binding to 5-hydroxytryptamine 2 receptor in rat brain membranes (in vitro); assay type: cell membranes
In short: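 Male Sprague-Dawley rat cortical membranes (0.15 mg/mL protein) in Tris-HCl pH 7.6 with BSA 2 mg/mL. Incubated 15 min at 37 °C with compound and [3H]ketanserin (final 0.4 nM). Nonspecific binding from 10⁻⁶ M methysergide. Filtration and scintillation counting. IC50 by nonlinear regression; mean of at least 2 runs, 6 concentrations in triplicate.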

[13] = target: T3, Adrenergic receptor alpha-1 (Rattus norvegicus, UniProt P15823+P23944+P43140); assay: The concentration required to inhibit 3[H]prazosin binding to Alpha-1 adrenergic receptor in rat brain membranes was measured (in vitro); assay type: cell membranes
T3 sequence (P15823 whole entry): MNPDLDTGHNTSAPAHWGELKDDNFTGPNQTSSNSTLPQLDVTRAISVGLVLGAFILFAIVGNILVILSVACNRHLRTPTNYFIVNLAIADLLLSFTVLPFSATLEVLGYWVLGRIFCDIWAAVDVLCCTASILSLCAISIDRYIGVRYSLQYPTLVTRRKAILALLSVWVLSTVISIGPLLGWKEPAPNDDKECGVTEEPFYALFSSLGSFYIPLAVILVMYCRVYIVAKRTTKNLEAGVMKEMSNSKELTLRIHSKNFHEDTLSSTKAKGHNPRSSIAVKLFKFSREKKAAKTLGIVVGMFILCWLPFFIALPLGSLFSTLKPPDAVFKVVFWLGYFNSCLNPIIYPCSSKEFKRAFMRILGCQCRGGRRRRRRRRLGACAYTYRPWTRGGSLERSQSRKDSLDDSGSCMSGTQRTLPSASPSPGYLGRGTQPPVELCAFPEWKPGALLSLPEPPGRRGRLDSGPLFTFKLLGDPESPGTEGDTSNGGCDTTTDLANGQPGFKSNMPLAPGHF
T3 sequence (P23944 whole entry): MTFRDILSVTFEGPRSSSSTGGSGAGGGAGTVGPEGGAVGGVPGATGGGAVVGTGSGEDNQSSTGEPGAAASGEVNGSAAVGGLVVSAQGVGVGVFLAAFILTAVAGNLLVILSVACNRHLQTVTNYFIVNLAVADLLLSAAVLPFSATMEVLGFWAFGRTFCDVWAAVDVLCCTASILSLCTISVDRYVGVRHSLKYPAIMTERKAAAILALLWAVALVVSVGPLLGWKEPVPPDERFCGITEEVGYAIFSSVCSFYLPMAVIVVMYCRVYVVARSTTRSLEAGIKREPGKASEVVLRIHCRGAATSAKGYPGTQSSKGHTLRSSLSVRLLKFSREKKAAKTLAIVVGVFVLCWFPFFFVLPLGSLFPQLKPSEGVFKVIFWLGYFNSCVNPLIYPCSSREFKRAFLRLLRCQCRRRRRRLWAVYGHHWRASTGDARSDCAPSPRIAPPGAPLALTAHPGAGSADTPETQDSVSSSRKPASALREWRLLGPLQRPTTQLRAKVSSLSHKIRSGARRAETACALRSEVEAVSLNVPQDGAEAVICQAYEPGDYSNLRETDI
T3 sequence (P43140 whole entry): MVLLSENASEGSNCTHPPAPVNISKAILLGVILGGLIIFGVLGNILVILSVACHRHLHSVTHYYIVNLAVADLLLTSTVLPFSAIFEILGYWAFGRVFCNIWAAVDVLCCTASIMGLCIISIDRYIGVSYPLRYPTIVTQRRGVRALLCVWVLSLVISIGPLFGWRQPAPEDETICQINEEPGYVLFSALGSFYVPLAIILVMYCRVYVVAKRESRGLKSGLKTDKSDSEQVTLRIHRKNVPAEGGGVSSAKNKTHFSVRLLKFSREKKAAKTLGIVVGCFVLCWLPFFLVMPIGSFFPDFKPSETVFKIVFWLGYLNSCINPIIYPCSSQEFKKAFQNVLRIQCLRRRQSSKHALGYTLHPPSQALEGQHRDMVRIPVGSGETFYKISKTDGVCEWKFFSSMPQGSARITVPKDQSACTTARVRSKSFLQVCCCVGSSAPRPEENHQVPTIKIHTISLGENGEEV
In short: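 Male Sprague-Dawley rat cerebrocortical membranes (0.15 mg/mL protein) in Tris-HCl pH 7.6 with BSA 2 mg/mL. Incubated 40 min at 25 °C with compound and [3H]prazosin (final 0.065 nM). Nonspecific binding from 10⁻⁶ M phentolamine. Filtration and scintillation counting. IC50 values are the mean of at least 2 runs, each with 6 concentrations in triplicate.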

| SMILES | ED50 (Mus musculus [1]) | ED50 (Rattus norvegicus [2]) | ED50 (Rattus norvegicus [3]) | Ki (D(2) dopamine receptor [4]) | ED50 (Rattus norvegicus [5]) | ED50 (Rattus norvegicus [6]) | ED50 (Rattus norvegicus [7]) | Ki [8] | Ki (Histamine H1 receptor) | ED50 (Rattus norvegicus [9]) | IC50 (D(2) dopamine receptor [10]) | ED50 (Mus musculus [11]) | IC50 [12] | IC50 [13] |
| --- | --- | --- | --- | --- | --- | --- | --- | --- | --- | --- | --- | --- | --- | --- |
| O=S1(=O)c2cccc3cccc(c23)N1CCCN1CCN(c2ccc(F)cc2)CC1 [FANANSERIN] | 0.43 mg/kg | 0.99 mg/kg | 0.65 mg/kg | > 1000 nM | 14.2 mg/kg | 2.38 mg/kg | 5.91 mg/kg | 70 nM | 25 nM | 0.45 mg/kg | > 1000 nM | 0.16 mg/kg |  |  |
| O=S1(=O)c2cccc3cccc(c23)N1CCCCN1CCN(c2ccc(F)cc2)CC1 |  |  |  |  |  |  |  |  |  |  | 300 nM |  | 3.7 nM | 11 nM |
